Bioassay records (PubChem)
This is a sample that favours compounds with a hit; in the whole collection about 1.5% have one here.
HNF4A DNA FP = change in binding of human HNF4A to DNA, primary screen, biochemical, fluorescence polarization, FITC-DNA; Hepatocyte nuclear factor 4-alpha (Homo sapiens), P41235; actives 0.3% (n = 360,000); activity change, % at 10 µM; 1 h; in the data active = activity change above about 30%, passing the limit was not always enough
CSN deneddyl inh = inhibitors of CSN-mediated cullin deneddylation, primary screen, biochemical, fluorescence polarization, uHTS | COP9 signalosome complex subunit 5 (Homo sapiens), Q92905 | Purified CSN, SCF-Nedd8-OG deneddylation | inhibition, % at 12.5 µM | actives 0.38% (n = 360,000) | AID 651999, 2013;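 active = pattern-corrected inhibition above about 35%, with an unprinted fluorescence ratio check between 0.5 and 1.5, limit read from the data, passing the limit was not always enough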;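 note: 0% = enzyme with substrate and 100% = substrate without enzyme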
Target sequence (Q92905 whole entry, looked up, one chain of several): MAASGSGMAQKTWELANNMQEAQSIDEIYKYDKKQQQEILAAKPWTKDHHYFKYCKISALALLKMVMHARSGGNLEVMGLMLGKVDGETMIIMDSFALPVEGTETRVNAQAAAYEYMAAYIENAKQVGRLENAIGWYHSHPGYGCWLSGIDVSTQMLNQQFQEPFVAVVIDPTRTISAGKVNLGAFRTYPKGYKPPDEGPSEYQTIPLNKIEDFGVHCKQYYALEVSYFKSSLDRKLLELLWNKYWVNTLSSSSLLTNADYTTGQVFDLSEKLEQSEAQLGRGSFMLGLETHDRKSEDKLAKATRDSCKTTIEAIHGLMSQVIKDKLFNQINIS
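Schedule: reaction 90 min, room temperature / Assay system: HEK293T-derived human Csn5 enzyme / Input: Csn5 at 0.24 nM final / Measure: inhibition of Csn5 cleavage, % / Control set: substrate-only high control, full reaction low control / Technique: fluorescence polarization of the substrate / Buffer or medium: Tris/NaCl/DTT buffer, pH 7.5 / Reagent: SCFSkp2-Nedd8OG substrate at 10 nM final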
TPT1 inhibitor = Candida albicans TPT1 enzyme inhibitors, primary screen, biochemical, fluorescence polarization | tRNA 2'-phosphotransferase TPT1 (Candida albicans SC5314) | recombinant caTPT1, FP RNA substrate dephosphorylation | inhibition, % at 5 µM | actives 0.81% (n = 300,000) | AID 1962, 2009;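 active = inhibition above the mean of all tested compounds plus 3 SD, set per screening campaign, cut at about 24% in these data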;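 note: plate controls were DMSO alone for no effect and ferristatin control at 100 nM for full effect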
Rpn11 block = Rpn11 (PSMD14) deubiquitinase inhibitors, primary screen, biochemical, fluorescence polarization, uHTS | 26S proteasome non-ATPase regulatory subunit 14 (Homo sapiens), O00487 | human 26S proteasome, Ub4-pepOG fluorescence polarization; 20S core pre-blocked with epoxomicin | AID 588493, 2011 | actives 0.59% (n = 360,000) | calls only at 20 µM;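 active = inhibition at 20 µM, scaled to each plate's controls, above about 33%, limit read from the data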
Target sequence (O00487 whole entry, looked up): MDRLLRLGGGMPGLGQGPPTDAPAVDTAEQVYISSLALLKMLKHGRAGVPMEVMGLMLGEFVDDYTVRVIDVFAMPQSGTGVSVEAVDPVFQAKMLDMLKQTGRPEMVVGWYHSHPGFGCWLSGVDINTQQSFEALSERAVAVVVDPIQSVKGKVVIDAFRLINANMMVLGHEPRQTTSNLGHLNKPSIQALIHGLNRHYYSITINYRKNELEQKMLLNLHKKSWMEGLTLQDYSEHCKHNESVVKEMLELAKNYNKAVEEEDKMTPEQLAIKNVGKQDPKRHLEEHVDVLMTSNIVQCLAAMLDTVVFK
Rpn11 inh conf = Rpn11 (PSMD14) deubiquitinase inhibitors, confirmation, biochemical, fluorescence polarization, single concentration; inhibition, % at 20 µM; purified human 26S proteasome, Ub4-pepOG fluorescence polarization; proteasome pretreated with epoxomicin; shares compounds with Rpn11 block; AID 602318, 2012; actives 29% (n = 1,900)
MMP-2 counter = MMP-2 enzyme inhibition, confirmation, counter-screen for RPN11 inhibitor project, biochemical, fluorescence, single concentration; actives 4% (n = 1,900); AID 602330, 2012; recombinant MMP-2, FRET peptide cleavage fluorescence; shares compounds with Rpn11 block; inhibition, % at 20 µM;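 note: human MMP-2 activated beforehand with APMA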
Thrombin FP = bovine thrombin protease inhibition, confirmation, counter-screen for Rpn11 inhibitor project, biochemical, fluorescence polarization, single concentration; shares compounds with Rpn11 block; bovine thrombin cleavage of Ub4-pepOG; inhibition, % at 20 µM; actives 13% (n = 1,900);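 active = mean inhibition at least 40% at 20 µM, or signal 3 deviations below plate average, so some actives read negative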;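 note: plate controls were thrombin with DMSO for no effect and buffer wells lacking thrombin for full effect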
The depositor's hits bear a star; i = inactive; nt = no result given; + = active, no number. Cut-off read from the data, not from the text of the source, unless noted: active = inhibition above about 40%; inactive = the rest.

SMILES | HNF4A DNA FP | CSN deneddyl inh | TPT1 inhibitor | Rpn11 block | Rpn11 inh conf | MMP-2 counter | Thrombin FP
Cc1ccc2[nH]c(O)c(N=Nc3ccccc3C)c2c1 | 7 | 3 | 3 | + | 64* | -38 | -18
Cc1ccc(S(=O)(=O)CCC(=O)OCc2cc(C)ccc2C)cc1 | -1 | -4 | 1 | i | nt | nt | nt
Cc1c2c(=O)n(-c3nc4ccccc4s3)nc-2cc(O)n1Cc1ccccc1 | -7 | 11 | nt | + | 6 | -14 | 6
N#C/C(=C(/O)COC(=O)COc1cccc(Br)c1)c1nc2ccccc2[nH]1 | 18 | 2 | 18 | + | 37 | -12 | 25
CN1C(=O)[C@H]2[C@@H](c3ccc(C(F)(F)F)cc3)N[C@]3(CCCN(Cc4ccc(C(F)(F)F)cc4)C3=O)[C@H]2C1=O | -3 | 2 | nt | i | nt | nt | nt
FC(F)(F)c1ccc2c(c1)n(Cc1ccccc1)c1[n+]2CCCCC1 | 11 | 7 | 9 | + | -11 | 3 | -21
C#CCN1C(=O)S/C(=C\c2ccc(N3CCOCC3)cc2C)C1=O | -9 | -15 | 10 | i | nt | nt | nt
CCOc1ccccc1-c1nnc(SCC(=O)NC2CC2)n1CC | -3 | -1 | -3 | i | nt | nt | nt
CCCCn1c(NC(C)=O)c(C#N)c2nc3ccccc3nc21 | 20 | 2 | 6 | i | nt | nt | nt
Nc1cn(C2OC(CO)C(O)C2O)c(=O)[nH]c1=O (centres undefined) | -1 | 0 | nt | i | nt | nt | nt
Brc1ccc(C2=Nn3c(nnc3-c3cccnc3)SC2)s1 | -1 | 94* | -2 | + | 1 | -36 | -9
Cc1ccc(Cc2c(-c3cccc(Br)c3)nc3ccc(Cl)cn23)cc1 | 12 | 6 | nt | + | 15 | 24 | -1
COc1ccc(C(=O)Nc2ccc(/C(C)=N/NC(=O)c3ccncc3)cc2)cc1 | 7 | 6 | -1 | + | 45* | i | -5
CCc1ccc(N=Nc2ccc(O)c3[nH]cnc23)cc1 | 42* | 21 | nt | + | 34 | -25 | 31
O=C(N/N=C/c1ccncc1)c1ccc(NC(=O)c2cccc(Cl)c2)cc1 | 31 | 78* | 5 | + | 19 | -32 | -10
CCc1ccc(OCC(=O)NNC(=O)c2cc(S(=O)(=O)N(C)C)ccc2N2CCCC2)cc1 | -1 | 3 | 0 | + | 56* | 17 | 3
O=C(CN1C(=O)C2C3C=CC(C3)C2C1=O)Nc1nc(SCc2ccc(Cl)cc2)n[nH]1 (centres undefined) | 5 | 2 | 0 | + | 1 | 29 | 4
Cc1ccc2oc(-c3ccc(C)c(NC(=S)NC(=O)c4cccs4)c3)nc2c1 | 5 | -4 | -1 | i | nt | nt | nt
O=C(Cn1cnc2c(nnn2-c2cccc(F)c2)c1=O)Nc1ccc2c(c1)OCCO2 | 4 | 4 | -1 | i | nt | nt | nt
CC(=O)Nc1ccc(SC[C@H](C)CN2CC[C@H](C(C)(C)C)CCC2=O)cc1 | 0 | -6 | nt | i | nt | nt | nt
CCC(C)(C)NC(=O)Cc1ccc(OC)c(OC)c1 | 0 | 2 | 2 | + | 6 | -15 | -8
COC1CCCN(Cc2c(C(=O)N3CCN(C4CCCCC4)CC3)nc3ccccn23)C1 (centres undefined) | -7 | 1 | -12 | i | nt | nt | nt
COc1ccc(CNCc2cn(-c3cccc(F)c3)nc2-c2ccc(C)o2)cc1 | 31 | 12 | 3 | + | 4 | -9 | -16
O=C(CCCN1C(=O)/C(=C/c2ccc3c(c2)OCO3)SC1=S)Nc1ccc(C(=O)O)cc1 | 24 | 11 | 22 | + | 52* | 6 | 21
O=C(N/N=C/c1cc([N+](=O)[O-])ccc1Cl)c1ccc2nc[nH]c2c1 | 2 | 8 | 1 | + | 22 | -7 | 2
SMILES | HNF4A DNA FP | CSN deneddyl inh | TPT1 inhibitor | Rpn11 block | Rpn11 inh conf | MMP-2 counter | Thrombin FP
CNC(=O)/C(C#N)=C/c1c(N2CCN(c3ccc(OC)cc3)CC2)nc2c(C)cccn2c1=O | -1 | 3 | -3 | + | -17 | -57 | 9
CC12CCC(/C(=C/NNc3ccc([N+](=O)[O-])cc3[N+](=O)[O-])C1=O)C2(C)C (centres undefined) | 0 | 6 | nt | i | nt | nt | nt
c1ccc(Oc2nc(N3CCOCC3)nc(N3CCOCC3)n2)cc1 | -1 | -8 | 0 | i | nt | nt | nt
CCC(OC(=O)c1ccco1)C(=O)NCc1ccco1 (centres undefined) | 5 | 1 | 4 | + | -5 | -25 | -2
Cc1ccc(C(=O)N/C(=C\c2ccc(-c3cc(Cl)ccc3Cl)o2)C(=O)NCc2cccnc2)cc1 | 0 | -5 | 8 | + | 5 | -1 | -2
NCCc1c(-c2ccccc2)n(-c2ccccc2)c2ccccc12 | 1 | -5 | nt | i | nt | nt | nt
Cc1ccc(NC(=O)CSc2nc3[nH]ncc3c(=O)[nH]2)cc1Cl | -3 | 0 | 0 | + | -9 | -22 | -10
COc1ccc2nc(N3CCCCC3)c(C#N)cc2c1 | -7 | 1 | -35 | i | nt | nt | nt
CC(C)n1cc(C(=O)c2ccccc2O)cc(C#N)c1=O | 3 | 8 | -3 | i | nt | nt | nt
O=C(Sc1cccc2cccnc12)c1ccccc1Br | 19 | 8 | 3 | + | 65* | -28 | -24
O=C(NCc1ccccc1Cl)C1CCN(S(=O)(=O)c2cccs2)CC1 | 4 | 4 | -1 | i | nt | nt | nt
O=C(Nc1ccc(Oc2ncnc3cc(Cl)ccc23)nc1)c1cccs1 | 9 | 20 | 9 | + | 5 | -2 | -2
COc1ccc(CN2C(=O)CN(S(C)(=O)=O)CC2(C)C(=O)Nc2ccc3c(c2)OCCO3)cc1OC (centres undefined) | -2 | -4 | nt | nt | nt | nt | nt
CCOC(=O)c1nnc2cc(-c3ccc(Br)cc3)nn2c1C | 3 | -3 | 1 | i | nt | nt | nt
Cc1cc(=O)n2[nH]c(-c3ccsc3-n3c(C)ccc3C)cc2n1 | -10 | 42 | 15 | + | -7 | -6 | 12
CC(=O)c1cn(CC(=O)NCc2ccc3c(c2)OCO3)c2ccccc12 | 16 | 6 | 4 | + | -16 | -8 | -16
COc1ccc(-c2cc(C(=O)Nc3cc(Br)ccc3O)no2)cc1 | 25 | 6 | -5 | + | 17 | -19 | -2
Cn1c(=O)c2cc(NC(=O)Nc3cccnc3)ccc2n1Cc1ccc(Cl)cc1 | 16 | 10 | nt | + | 14 | -17 | 4
